miR-122 sensor: miR-122 Renilla sensor signal increase in Huh7, primary screen, miR-122 inhibitor project, cell-based, single point, plate reader; Huh7 miR-122 Renilla luciferase sensor, 48 h; neutral wells = 0, positive control = 100; AID 602342, 2012; 0.3% of 340,000 active; activation (reporter increase), % at 12.5 µM;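 active = mean replicate activation score at least 90 and every replicate individually at or above 90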;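 also: higher luciferase means less miR-122 activity so hits act as miR-122 inhibitors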
S100A4 MyoIIA: inhibitors of S100A4-myosin IIA peptide binding, primary screen, biochemical, fluorescence polarization, TAMRA-MyoIIA peptide; Protein S100-A4 (Homo sapiens), P26447; inhibition, % at 10.7 µM; 0.14% of 360,000 active; AID 652163, 2013;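 active = mean inhibition of at least 70% across replicates, with every replicate also reaching that level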
Target sequence (P26447 whole entry, looked up): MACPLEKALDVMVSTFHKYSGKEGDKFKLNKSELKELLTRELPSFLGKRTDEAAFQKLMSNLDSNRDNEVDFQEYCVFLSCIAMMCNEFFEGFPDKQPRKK
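Material: S100A4 monomer protein / Buffer or medium: 50 mM HEPES pH 7.2, 10 mM CaCl2, 100 mM KCl / Times: 5 min incubation before reading / Benchmarks: neutral control DMSO, positive control TFP / Reagent: labelled myosin peptide probe, 5 nM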
SIRT5 inh: SIRT5 desuccinylase inhibitors, primary screen, biochemical, fluorescence imaging, single point, set 5 | NAD-dependent protein deacylase sirtuin-5, mitochondrial (Homo sapiens), Q9NXA8 | Purified SirT5, succinyl-peptide AMC, trypsin-coupled fluorescence | inhibition, % at 15 µM | 1.1% of 330,000 active; in the data active = inhibition above about 15%
Target sequence (Q9NXA8 whole entry, looked up): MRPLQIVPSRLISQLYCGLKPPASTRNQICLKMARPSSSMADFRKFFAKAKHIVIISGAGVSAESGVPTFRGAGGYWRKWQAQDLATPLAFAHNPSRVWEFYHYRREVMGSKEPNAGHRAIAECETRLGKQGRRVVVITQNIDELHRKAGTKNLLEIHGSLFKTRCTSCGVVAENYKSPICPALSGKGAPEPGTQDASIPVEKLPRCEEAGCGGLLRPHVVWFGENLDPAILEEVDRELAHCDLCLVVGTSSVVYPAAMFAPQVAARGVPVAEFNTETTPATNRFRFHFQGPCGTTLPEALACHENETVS
FGF22 binding: binders of human FGF22 protein, primary screen, FGF22 synaptogenesis inhibitor project, biophysical, thermal shift, single point | recombinant FGF22 thermal shift, SYPRO orange fluorescence; percent of sucrose octasulfate shift, DMSO zero | activity (Tm shift, normalised), % at 9.99 µM | Fibroblast growth factor 22 (Homo sapiens), Q9HCT0 | 1.5% of 340,000 active;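 active = mean Tm shift, scaled 0 neutral to 100 positive control, at about 1.3% or above, every replicate too, limit read from the data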
Target sequence (Q9HCT0 whole entry, looked up): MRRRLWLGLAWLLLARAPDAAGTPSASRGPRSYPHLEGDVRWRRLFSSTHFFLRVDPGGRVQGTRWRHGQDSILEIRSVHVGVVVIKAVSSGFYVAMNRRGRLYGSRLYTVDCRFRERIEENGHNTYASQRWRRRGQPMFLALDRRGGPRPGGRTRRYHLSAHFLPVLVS
E-selectin induc: E-selectin induction in HUVECs, primary screen, imaging, HUVEC, immunofluorescence imaging, single point; normalized: neutral wells 0, TNF-alpha wells 100; activation, % at 7.58 µM; AID 686992, 2013; P16581; 0.37% of 260,000 active;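 active = mean E-selectin-positive cell signal at least 10% of the positive control, reached in at least 60% of replicates, without over 20% cell loss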
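Material: HUVEC primary endothelial cells; Amount: 3,000 cells per well; Dosing: single concentration; Medium: EGM-2 growth medium on 0.1% gelatin-coated wells; Read-out basis: percent E-selectin-positive cells; Signal: immunofluorescence imaging; Control set: TNF-alpha, DMSO.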
A number is an active result; n = inactive; x = no result shown; ! = not confirmed by another sample; [ ] = remark or other dose. Hits are enriched below; roughly 2.5% of the tested compounds scored in any of these assays.

SMILES	miR-122 sensor	S100A4 MyoIIA	SIRT5 inh	FGF22 binding	E-selectin induc
COC(=O)C1SCC2C(=O)N(Cc3ccccc3)CC(=O)N21 (stereo not given)	n	n	n	43	x
C[C@@H](NC(=O)C[C@H]1CC[C@H](NC(=O)Cc2ccccn2)[C@@H](CO)O1)c1ccccc1	n	n	n	n	n
COc1cccc(-c2ccc3c(c2)O[C@H](CN(C)C(=O)c2ccccc2F)[C@H](C)CN([C@H](C)CO)S3(=O)=O)c1	n	n	37!	n	n
O=C(Cc1ccccn1)NCC[C@H]1CC[C@@H](NS(=O)(=O)c2ccccc2)[C@H](CO)O1	x	n	n	n	n
CCN(CC)c1ccc(N=Cc2ccc([N+](=O)[O-])o2)cc1	x	n	15.4	n	n
C[C@@H]1CN([C@H](C)CO)C(=O)Cc2cc(NC(=O)Nc3ccc(C(F)(F)F)cc3)ccc2O[C@H]1CN(C)Cc1ccc(Oc2ccccc2)cc1	n	x	x	n	446
Cn1cnc(CCNC(=O)C[C@@H]2CC[C@@H]3[C@H](COC[C@H](O)CN3C(=O)C3CCCC3)O2)c1	n	n	24	n	n
Cc1ccc(S(=O)(=O)N[C@H]2CC[C@@H](CCn3cc(C(C)C)nn3)O[C@H]2CO)cc1	x	n	25.5	n	n
C[C@@H]1CN([C@@H](C)CO)S(=O)(=O)c2ccc(Br)cc2O[C@H]1CN(C)C(=O)c1cnccn1	n	n	n	n	n
Cc1cc(C)c2c(=O)[nH]c(SCC(=O)c3ccc(C)c(C)c3)nc2n1	x	n	n	44	x
COc1ccc(NS(=O)(=O)c2cccc(C(=O)N3CCCC(C)C3)c2)cc1 (stereo not given)	n	n	19.5	n	x
Cc1cccc(NC(=O)c2ncn3c2C(=O)N(C)CC3)c1	n	n	x	43	n
Cc1ccc(S(=O)(=O)Nc2ccc3c(c2)C(=O)N([C@@H](C)CO)C[C@@H](C)[C@H](CN(C)C(=O)Nc2ccc(C(F)(F)F)cc2)O3)cc1	n	n	n	n	n
Cc1oc2ccc(O)cc2c1C(=O)c1ccc([N+](=O)[O-])cc1	n	n	n	n	x
Cn1cccc1C(=O)NC(=O)CSc1cccc[n+]1[O-]	n	x	x	x	x
COc1ccc(COC[C@]23Oc4ccccc4[C@H]([C@H]2COC(=O)c2ccc([N+](=O)[O-])cc2)N(C(=O)CC(C)=O)C(=O)N3C)cc1	x	n	n	n	x
O=C(O)c1ccc2c(=O)n3c(nc2c1)/C(=C/c1ccc(C(F)(F)F)cc1)CC3	n	n	n	n	x
CSc1nc(SCC(=O)O)c2sc3nc(-c4ccccc4)c4c(c3c2n1)CCC4	n	n	19	n	x
O=C(NCC[C@@H]1CC[C@H](NS(=O)(=O)c2ccc(Oc3ccccc3)cc2)[C@@H](CO)O1)C1CC1	x	n	n	n	n
C[C@@H]1CN([C@@H](C)CO)C(=O)c2cccc(NC(=O)c3ccncc3)c2O[C@H]1CN(C)Cc1ccccc1	n	n	23.4	n	n
C[C@H]1CN([C@@H](C)CO)C(=O)c2cc(NS(=O)(=O)c3ccc(F)cc3)ccc2O[C@H]1CN(C)Cc1ccccc1	n	n	n	n	n
C[C@@H]1CCCCO[C@H](CN(C)C(=O)Nc2ccccc2)[C@H](C)CN([C@@H](C)CO)C(=O)c2cc(NC(=O)C3CCCCC3)ccc2O1	n	n	n	n	x
O=C(C[C@H]1CC[C@@H]2[C@H](COC[C@H](O)CN2C(=O)c2ccccc2F)O1)NCc1ccc(-c2ccccc2)cc1	n	n	n	n	n
O=S(=O)(N[C@H]1CC[C@H](CCn2cc(-c3cccc(F)c3)nn2)O[C@H]1CO)c1ccc(F)cc1	x	n	24.8	n	n
C[C@H]1CN([C@@H](C)CO)C(=O)c2cc(C#CC3CCCCC3)cnc2O[C@H]1CN(C)S(=O)(=O)c1cccc(F)c1	n	n	n	n	n
SMILES	miR-122 sensor	S100A4 MyoIIA	SIRT5 inh	FGF22 binding	E-selectin induc
CN1CCc2c(sc(NC(=O)C3COc4ccccc4O3)c2C(N)=O)C1 (stereo not given)	x	106	n	n	n
CO[C@H]1CN(C)C(=O)c2cc(NC(=O)c3cccc(F)c3)ccc2OC[C@H](C)N(CC2CC2)C[C@H]1C	x	n	n	n	n
CO[C@H]1CN(C)C(=O)c2cc(NC(=O)C3CC3)ccc2OC[C@H](C)N(C(=O)CN(C)C)C[C@@H]1C	n	n	n	n	n
COc1ccc(S(=O)(=O)Nc2ccc3c(c2)C(=O)N([C@@H](C)CO)C[C@@H](C)[C@H](CN(C)C(=O)c2ccccc2)OCCCC[C@@H](C)O3)cc1	n	n	n	n	n
COc1cccc(-c2ccc([C@@H]3[C@H](CO)N4CCCCN(C(=O)c5ccc(F)cc5)C[C@@H]34)cc2)c1	n	112.9	n	n	n
COc1ccc(O)c(C(=O)c2cnc3c(c2)c(C)nn3CCO)c1	n	n	19	n	x
CCCn1nnc2ccccc2c1=O	n	x	x	x	x
Clc1nnc(NC2CCCCC2)c(Cl)c1Cl	x	n	x	43	n
CCCn1nc(Oc2nc(N(C)C)nc(N(C)C)n2)ccc1=O	x	n	19	n	x
Cc1ccc(S(=O)(=O)Nc2ccc3c(c2)C(=O)N([C@H](C)CO)C[C@@H](C)[C@@H](CN(C)Cc2ccc(Cl)c(Cl)c2)OCCCC[C@H](C)O3)cc1	x	n	n	n	x
C[C@H]1CN([C@@H](C)CO)C(=O)c2cc(-c3cccc(F)c3)cnc2O[C@H]1CN(C)CC1CCOCC1	n	n	n	n	n
COc1ccccc1NS(=O)(=O)c1cc(NC(=O)CCC(=O)c2cccs2)ccc1Cl	108	n	n	n	x
Cc1ccc(S(=O)(=O)Nc2ccc3c(c2)C(=O)N([C@@H](C)CO)C[C@@H](C)[C@H](CN(C)C)O3)cc1	n	n	n	n	n
COCC(=O)Nc1ccc2c(c1)C(=O)N(C)[C@H]1CC[C@@H](CC(=O)OC)O[C@H]1CO2	n	x	x	n	n
C[C@H](CO)N1C[C@H](C)[C@H](CN(C)C(=O)CC2CC2)Oc2cc(C#CC(C)(C)O)ccc2S1(=O)=O	n	n	18	n	n
COc1ccccc1CCc1nnc(CCC(=O)N(C)Cc2cccc3cnccc23)o1	n	n	n	44	x
C[C@@H]1CN([C@H](C)CO)C(=O)c2cc(NC(=O)NC3CCCCC3)ccc2O[C@@H](C)CCCCO[C@@H]1CN(C)Cc1ccc(C(F)(F)F)cc1	n	n	n	n	n
Cc1ccc(NS(=O)(=O)c2ccc3c(c2)NC(=O)CO3)c(C)c1	n	n	n	n	x
CC1CN(S(=O)(=O)c2ccc(Cl)c(C(F)(F)F)c2)CC(C)O1 (stereo not given)	n	n	15	n	x

From PubChem
